Reference: ChEMBL document CHEMBL3804828, “2,4,6-Triaminopyrimidine as a Novel Hinge Binder in a Series of PI3Kδ Selective Inhibitors” (J Med Chem, 2016)

What was measured:
[1] = molecular target: PI3-kinase p110-delta/p85-alpha (Homo sapiens, UniProt O00329); test: Inhibition human full length PI3Kdelta catalytic subunit/p85alpha assessed as formation of PIP3 after 30 mins by europium labeled GRP-based TR-FRET assay; format: protein-complex assay
Homo sapiens [2] = species on record: Homo sapiens; test: Selectivity ratio of IC50 for human full length PI3Kalpha catalytic subunit/p85alpha to IC50 for human full length PI3Kdelta catalytic subunit/p85alpha
In short: (§1)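 Ratio calculated from the isoform-specific PI3K IC50 values, with enzyme assays run in quadruplicate.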

Homo sapiens [3] = species on record: Homo sapiens; test: Selectivity ratio of IC50 for human recombinant PI3Kbeta to IC50 for human full length PI3Kdelta catalytic subunit/p85alpha; in short: as §1
Homo sapiens [4] = species on record: Homo sapiens; test: Selectivity ratio of IC50 for human full length PI3Kgamma to IC50 for human full length PI3Kdelta catalytic subunit/p85alpha; in short: as §1
[5] = Clearance in human hepatocytes at 1 uM by LC/MS/MS analysis; format: ADME, cell-based, Hepatocyte
In short: (§2)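 Human hepatocytes, incubated with and without the aldehyde oxidase inhibitor raloxifene; predicted clearance calculated from turnover.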

Hepatocyte = test: Clearance in human hepatocytes at 1 uM by LC/MS/MS in presence of aldehyde oxidase inhibitor raloxifene; format: ADME, cell-based; in short: as §2

PI3-kinase p110-delta/p85-alpha, sequence (P27986 whole entry): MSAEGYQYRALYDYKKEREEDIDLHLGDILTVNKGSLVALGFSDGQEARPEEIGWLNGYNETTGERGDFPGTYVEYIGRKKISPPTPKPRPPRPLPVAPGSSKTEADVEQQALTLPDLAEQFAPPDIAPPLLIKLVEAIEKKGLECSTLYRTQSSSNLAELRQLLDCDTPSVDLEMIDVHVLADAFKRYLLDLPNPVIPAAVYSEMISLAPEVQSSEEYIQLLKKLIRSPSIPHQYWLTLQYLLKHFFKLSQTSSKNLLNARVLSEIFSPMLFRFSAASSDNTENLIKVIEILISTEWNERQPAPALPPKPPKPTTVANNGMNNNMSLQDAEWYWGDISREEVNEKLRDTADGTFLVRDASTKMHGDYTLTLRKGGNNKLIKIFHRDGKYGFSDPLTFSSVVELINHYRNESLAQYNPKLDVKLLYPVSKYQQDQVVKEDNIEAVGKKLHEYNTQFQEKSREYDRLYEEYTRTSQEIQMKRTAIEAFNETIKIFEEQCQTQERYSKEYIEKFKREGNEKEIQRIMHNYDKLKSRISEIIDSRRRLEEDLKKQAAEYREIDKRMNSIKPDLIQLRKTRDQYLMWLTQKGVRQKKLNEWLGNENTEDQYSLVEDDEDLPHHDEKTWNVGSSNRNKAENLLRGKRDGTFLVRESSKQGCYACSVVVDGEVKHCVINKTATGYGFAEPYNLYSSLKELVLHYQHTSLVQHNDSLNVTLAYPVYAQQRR
PI3-kinase p110-delta/p85-alpha, sequence (O00329 whole entry): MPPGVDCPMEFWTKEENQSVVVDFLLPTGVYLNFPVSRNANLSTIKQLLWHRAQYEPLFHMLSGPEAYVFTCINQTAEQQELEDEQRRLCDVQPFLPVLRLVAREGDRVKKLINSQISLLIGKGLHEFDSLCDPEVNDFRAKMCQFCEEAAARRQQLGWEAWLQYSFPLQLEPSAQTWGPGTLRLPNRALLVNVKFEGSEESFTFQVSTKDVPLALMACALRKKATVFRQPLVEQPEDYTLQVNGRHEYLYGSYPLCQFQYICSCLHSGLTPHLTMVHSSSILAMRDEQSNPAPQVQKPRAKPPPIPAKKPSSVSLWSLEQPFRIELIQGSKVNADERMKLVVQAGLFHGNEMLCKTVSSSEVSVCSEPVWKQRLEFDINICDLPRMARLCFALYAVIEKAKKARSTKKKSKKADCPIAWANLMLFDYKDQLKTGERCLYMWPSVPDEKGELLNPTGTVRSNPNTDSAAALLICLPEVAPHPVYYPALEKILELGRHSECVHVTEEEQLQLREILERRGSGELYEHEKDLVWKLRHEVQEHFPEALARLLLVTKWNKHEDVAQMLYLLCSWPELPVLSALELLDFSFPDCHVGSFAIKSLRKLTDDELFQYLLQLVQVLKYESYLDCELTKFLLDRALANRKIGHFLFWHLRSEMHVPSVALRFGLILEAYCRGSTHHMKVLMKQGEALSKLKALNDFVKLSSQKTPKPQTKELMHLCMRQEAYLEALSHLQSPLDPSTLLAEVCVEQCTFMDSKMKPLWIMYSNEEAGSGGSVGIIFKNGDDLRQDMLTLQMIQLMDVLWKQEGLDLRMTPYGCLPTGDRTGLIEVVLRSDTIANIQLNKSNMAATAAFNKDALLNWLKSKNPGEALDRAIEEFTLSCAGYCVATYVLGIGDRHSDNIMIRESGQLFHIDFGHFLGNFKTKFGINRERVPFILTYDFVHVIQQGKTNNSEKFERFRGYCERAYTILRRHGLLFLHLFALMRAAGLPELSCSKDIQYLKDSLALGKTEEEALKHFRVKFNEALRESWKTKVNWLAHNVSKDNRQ

IC50 [1] | Ratio IC50 (Homo sapiens [2]) | Ratio IC50 (Homo sapiens [3]) | Ratio IC50 (Homo sapiens [4]) | CLhep predicted at 1 µM [5] | CLH (Hepatocyte) | Compound
2.9 nM | 780 | 470 | 74 | 6.5 mL/min/kg |  | C[C@H](Nc1nc(N)nc(N)c1C#N)c1nc2ccc(F)c(Cl)c2c(=O)n1-c1cc(F)cc(F)c1
0.3 nM | 1600 | 120 | 320 |  |  | C[C@H](Nc1ncnc(N)c1C#Cc1ccccc1)c1nc2cccc(Cl)c2c(=O)n1-c1ccccc1
4.3 nM | 720 | 180 | 37 | 9.83 mL/min/kg |  | C[C@H](Nc1nc(Cl)nc(N)c1C#N)c1nc2cccc(Cl)c2c(=O)n1-c1ccccc1
0.47 nM | 2600 | 520 | 110 | 13.5 mL/min/kg |  | C[C@H](Nc1nc(N)nc(N)c1C#N)c1nc2cccc(Cl)c2c(=O)n1-c1cc(F)cc(F)c1
1.9 nM | 1700 | 340 | 90 |  |  | C[C@H](Nc1nc(N)nc(N)c1C#N)c1nc2cccc(Cl)c2c(=O)n1-c1cccc(C#N)c1
0.4 nM | 3200 | 52 | 512 |  |  | C[C@H](Nc1ncnc(N)c1C#Cc1cnccn1)c1nc2cccc(Cl)c2c(=O)n1-c1ccccc1
1.5 nM | 850 | 220 | 220 |  |  | C[C@H](Nc1nc(N)nc(N)c1C#N)c1nc2cccc(Cl)c2c(=O)n1-c1cc(Cl)cc(C(F)F)c1
0.13 nM | 1900 | 100 | 40 | 17.5 mL/min/kg |  | Cc1nc(N)nc(N[C@@H](C)c2nc3cccc(Cl)c3c(=O)n2-c2ccccc2)c1C#N
1.8 nM | 1200 | 340 | 560 | 9.83 mL/min/kg | 2 mL/min/kg | C[C@H](Nc1ncnc(N)c1C(F)(F)F)c1nc2cccc(Cl)c2c(=O)n1-c1ccccc1
11 nM | 860 | 310 | 310 | 4.5 mL/min/kg | 1.3 mL/min/kg | C[C@H](Nc1ncnc(N)c1C(N)=O)c1nc2cccc(Cl)c2c(=O)n1-c1ccccc1
3.5 nM | 810 | 920 | 130 | 8.83 mL/min/kg |  | C[C@H](Nc1nc(N)nc(N)c1C#N)c1nc2c(F)cccc2c(=O)n1-c1cc(F)cc(F)c1
4.8 nM | 600 | 520 | 160 | 4.83 mL/min/kg |  | C[C@H](Nc1nc(N)nc(N)c1C#N)c1nc2ccc(F)cc2c(=O)n1-c1cc(F)cc(F)c1
1 nM | 530 | 100 | 25 | 13.7 mL/min/kg |  | C[C@H](Nc1nc(N)nc(Cl)c1C#N)c1nc2cccc(Cl)c2c(=O)n1-c1ccccc1
0.15 nM | 3100 | 550 | 90 |  |  | C[C@H](Nc1nc(N)nc(N)c1C#N)c1nc2cccc(Cl)c2c(=O)n1-c1cccc(F)c1
0.5 nM | 620 | 240 | 100 |  |  | C[C@H](Nc1ncnc(N)c1C#Cc1cccnc1)c1nc2cccc(Cl)c2c(=O)n1-c1ccccc1
240 nM | > 42 | 30 | > 42 |  |  | C[C@H](Nc1ncnc(N)c1C#Cc1cccnn1)c1nc2cccc(Cl)c2c(=O)n1-c1ccccc1
0.1 nM | 2200 | 80 | 60 | 3.5 mL/min/kg | 1.7 mL/min/kg | C[C@H](Nc1nc(N)nc(N)c1C#N)c1nc2cccc(Cl)c2c(=O)n1-c1ccccc1
0.54 nM | 1800 | 190 | 210 |  |  | C[C@H](Nc1nc(N)nc(N)c1C#N)c1nc2cccc(Cl)c2c(=O)n1-c1cccc(C(F)F)c1
0.45 nM | 530 | 140 | 70 |  |  | C[C@H](Nc1nc(N)nc(N)c1C#N)c1nc2cccc(Cl)c2c(=O)n1-c1cccc(Cl)c1
15 nM | 530 | 290 | 75 | 2.83 mL/min/kg |  | C[C@H](Nc1nc(N)nc(N)c1C#N)c1nc2ccccc2c(=O)n1-c1cc(F)cc(F)c1
2 nM | 64 | 4 | 2 |  |  | C[C@H](Nc1nc(N)nc(N)c1C#N)c1nc2cccc(Cl)c2c(=O)n1-c1ccc(F)cc1
150 nM | > 68 | > 68 | > 68 |  |  | C[C@H](Nc1nc(N)nc(N)c1C#N)c1nc2cccc(Cl)c2c(=O)n1-c1cc(C#N)cc(C#N)c1
3.6 nM | 1100 | 230 | 57 |  |  | C[C@H](Nc1nc(N)nc(N)c1C#N)c1nc2cccc(Cl)c2c(=O)n1-c1cccc(C(F)(F)F)c1
0.3 nM | 1500 | 260 | 230 |  |  | C[C@H](Nc1ncnc(N)c1C#Cc1cn[nH]c1)c1nc2cccc(Cl)c2c(=O)n1-c1ccccc1
0.9 nM | 1100 | 330 | 70 |  |  | COc1cccc(-n2c([C@H](C)Nc3nc(N)nc(N)c3C#N)nc3cccc(Cl)c3c2=O)c1
1.6 nM | 1400 | 230 | 120 |  |  | C[C@H](Nc1nc(N)nc(N)c1C#N)c1nc2cccc(Cl)c2c(=O)n1-c1cccc(CC(F)F)c1
5.9 nM | 1700 | 1200 | 800 | 8.33 mL/min/kg |  | C[C@H](Nc1nc(N)nc(N)c1C#N)c1nc2c(C#N)cccc2c(=O)n1-c1cc(F)cc(F)c1

Compound | IC50 [1] | Ratio IC50 (Homo sapiens [2]) | Ratio IC50 (Homo sapiens [3]) | Ratio IC50 (Homo sapiens [4]) | CLhep predicted at 1 µM [5] | CLH (Hepatocyte)
Cc1c(N)ncnc1N[C@@H](C)c1nc2cccc(Cl)c2c(=O)n1-c1ccccc1 | 14 nM | 700 | 380 | 700 | 12.2 mL/min/kg | 4.17 mL/min/kg
C[C@H](Nc1cc(N)ncn1)c1nc2cccc(Cl)c2c(=O)n1-c1ccccc1 | 99 nM | > 100 | > 100 | > 100 |  | 
COc1c(N)ncnc1N[C@@H](C)c1nc2cccc(Cl)c2c(=O)n1-c1ccccc1 | 39 nM | > 251 | > 251 | > 251 |  | 
C[C@H](Nc1ccncn1)c1nc2cccc(Cl)c2c(=O)n1-c1ccccc1 | 1700 nM | > 6 | > 6 | > 6 |  | 
C[C@H](Nc1nc(N)nc(N)c1Cl)c1nc2cccc(Cl)c2c(=O)n1-c1ccccc1 | 0.9 nM | 2700 | 370 | 200 | 10.8 mL/min/kg | 
C[C@H](Nc1ncncc1C#N)c1nc2cccc(Cl)c2c(=O)n1-c1ccccc1 | 8 nM | 1200 | 460 | 370 |  | 
C[C@H](Nc1nc(N)ncc1C#N)c1nc2cccc(Cl)c2c(=O)n1-c1ccccc1 | 2.5 nM | 530 | 170 | 15 |  | 
C[C@H](Nc1ccnc(N)c1C#N)c1nc2cccc(Cl)c2c(=O)n1-c1ccccc1 | 30 nM | > 340 | > 340 | > 340 |  | 
C#Cc1c(N)ncnc1N[C@@H](C)c1nc2cccc(Cl)c2c(=O)n1-c1ccccc1 | 0.1 nM | 9700 | 490 | 1900 | 11 mL/min/kg | 
[2H]c1nc(N)c(C#N)c(N[C@@H](C)c2nc3cccc(Cl)c3c(=O)n2-c2ccccc2)n1 | 1.2 nM |  |  |  | 8.33 mL/min/kg | 1.7 mL/min/kg
